Laboratory results taken from ChEMBL document CHEMBL4732060, “Cytotoxic triterpenoid-safirinium conjugates target the endoplasmic reticulum” (Eur J Med Chem, 2021).
Activity calls are given as the source filed them. The rule behind the calls is not given here.

Tests used:
[1] = test system: A-375; experiment: Cytotoxicity against human A-375 cells assessed as reduction in cell viability measured after 72 hrs by SRB assay; format: functional, cell-based; conditions: A-375, 72 h
[2] = test system: HT-29; experiment: Cytotoxicity against human HT-29 cells assessed as reduction in cell viability measured after 72 hrs by SRB assay; format: functional, cell-based; conditions: HT-29, 72 h
[3] = test system: NIH3T3; experiment: Cytotoxicity against mouse NIH3T3 cells assessed as reduction in cell viability measured after 72 hrs by SRB assay; format: cell-based; conditions: NIH3T3, 72 h
Outline: (§1)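 Sulforhodamine B assay on human tumour lines A375 (epithelial melanoma), HT29 (colorectal adenocarcinoma), MCF-7 (breast adenocarcinoma), A2780 (ovarian carcinoma) and FaDu (squamous cell carcinoma). Non-malignant NIH 3T3 (mouse fibroblasts) and HEK293 (human embryonic kidney) cells were also tested. EC50 values are given as mean ± standard mean error.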

[4] = test system: FaDu; experiment: Cytotoxicity against human FaDu cells assessed as reduction in cell viability measured after 72 hrs by SRB assay; format: functional, cell-based
[5] = test system: MCF7; experiment: Cytotoxicity against human MCF7 cells assessed as reduction in cell viability measured after 72 hrs by SRB assay; format: functional, cell-based; conditions: MCF7, 72 h
[6] = test system: A2780; experiment: Cytotoxicity against human A2780 cells assessed as reduction in cell viability measured after 72 hrs by SRB assay; format: functional, cell-based; conditions: A2780, 72 h
[7] = test system: MCF7; experiment: Cytotoxicity against human MCF7 cells assessed as reduction in cell viability upto 30 uM measured after 72 hrs by SRB assay; format: functional, cell-based; conditions: dose microM <=30, time 72.0 hrs; outline: as §1
[8] = test system: A-375; experiment: Cytotoxicity against human A-375 cells assessed as reduction in cell viability upto 30 uM measured after 72 hrs by SRB assay; format: functional, cell-based; conditions: dose microM <=30, time 72.0 hrs; outline: as §1
[9] = test system: NIH3T3; experiment: Cytotoxicity against mouse NIH3T3 cells assessed as reduction in cell viability upto 30 uM measured after 72 hrs by SRB assay; format: cell-based; conditions: nih3t3, 72 h; outline: as §1
[10] = test system: HT-29; experiment: Cytotoxicity against human HT-29 cells assessed as reduction in cell viability upto 30 uM measured after 72 hrs by SRB assay; format: functional, cell-based; conditions: dose microM <=30, time 72.0 hrs; outline: as §1
[11] = test system: FaDu; experiment: Cytotoxicity against human FaDu cells assessed as reduction in cell viability upto 30 uM measured after 72 hrs by SRB assay; format: functional, cell-based; conditions: dose microM <=30, time 72.0 hrs; outline: as §1
[12] = Drug uptake in human A-375 cells measured after 24 hrs by fluorescence imaging analysis; format: ADME, cell-based; conditions: a-375, 24 h
Outline: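 Fluorescence imaging of cells after a prolonged 24 h incubation with compound, to judge entry into the cells.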

[13] = test system: A2780; experiment: Cytotoxicity against human A2780 cells assessed as reduction in cell viability upto 30 uM measured after 72 hrs by SRB assay; format: functional, cell-based; conditions: dose microM <=30, time 72.0 hrs; outline: as §1
[14] = test system: HEK293; experiment: Cytotoxicity against human HEK293 cells assessed as reduction in cell viability upto 30 uM measured after 72 hrs by SRB assay; format: cell-based; conditions: hek293, 72 h; outline: as §1

Drug uptake [12] | SMILES | EC50 [1] [µM] | EC50 [2] [µM] | EC50 [3] [µM] | EC50 [4] [µM] | EC50 [5] [µM] | EC50 [6] [µM] | Activity [7] | Activity [8] | Activity [9] | Activity [10] | Activity [11] | Activity [13] | Activity [14]
– | CC[N+]1(CC)CN2C(=N1)C(C(=O)N1CCN(C(=O)[C@]34CCC(C)(C)C[C@H]3C3=CC[C@@H]5[C@@]6(C)CC[C@H](OC(C)=O)C(C)(C)[C@@H]6CC[C@@]5(C)[C@]3(C)CC4)CC1)=Cc1ccccc12 | 21.4 | 26.2 | 18.4 | 18.1 | 19.8 | 21.4 | – | – | – | – | – | – | –
Not Active | CCCCCCCC[N+]1(CCCCCCCC)CN2C(C)=CC(C)=C(C(=O)[O-])C2=N1 | > 30 | > 30 | > 30 | > 30 | > 30 | > 30 | inactive | inactive | Non-Toxic | inactive | inactive | inactive | Non-Toxic
Not Active | CC1=CC(C)=C(C(=O)[O-])C2=N[N+]3(CCN(C)CC3)CN12 | > 30 | > 30 | > 30 | > 30 | > 30 | > 30 | inactive | inactive | Non-Toxic | inactive | inactive | inactive | Non-Toxic
Not Active | CC1=CC(C)=C(C(=O)[O-])C2=N[N+]3(CCCCC3)CN12 | > 30 | > 30 | > 30 | > 30 | > 30 | > 30 | inactive | inactive | Non-Toxic | inactive | inactive | inactive | Non-Toxic
– | CC[N+]1(CC)CN2C(=N1)C(C(=O)N1CCN(C(=O)[C@]34CC[C@@H](C)[C@H](C)[C@H]3C3=CC[C@@H]5[C@@]6(C)CC[C@H](OC(C)=O)C(C)(C)[C@@H]6CC[C@@]5(C)[C@]3(C)CC4)CC1)=Cc1ccccc12 | 21.4 | > 30 | > 30 | 18.3 | 10.2 | 9 | – | – | – | – | – | – | –
Not Active | CC1=CC(C)=C(C(=O)[O-])C2=N[N+](C)(C)CN12 | > 30 | > 30 | > 30 | > 30 | > 30 | > 30 | inactive | inactive | Non-Toxic | inactive | inactive | inactive | Non-Toxic
– | C=C(C)[C@@H]1CC[C@]2(C(=O)N3CCN(C(=O)C4=C(C)C=C(C)N5C[N+](CC)(CC)N=C45)CC3)CC[C@]3(C)[C@H](CC[C@@H]4[C@@]5(C)CC[C@H](OC(C)=O)C(C)(C)[C@@H]5CC[C@]43C)[C@@H]12 | 26.2 | > 30 | 22.4 | > 30 | 26.3 | 21.6 | – | – | – | – | – | – | –
Not Active | CC1=CC(C)=C(C(=O)[O-])C2=N[N+]3(CCCC3)CN12 | > 30 | > 30 | > 30 | > 30 | > 30 | > 30 | inactive | inactive | Non-Toxic | inactive | inactive | inactive | Non-Toxic
Not Active | CC[N+]1(CC)CN2C(C)=CC(C)=C(C(=O)[O-])C2=N1 | > 30 | > 30 | > 30 | > 30 | > 30 | > 30 | inactive | inactive | Non-Toxic | inactive | inactive | inactive | Non-Toxic
– | CC[N+]1(CC)CN2C(=N1)C(C(=O)N1CCN(C(=O)[C@]34CC[C@@H](C(C)=O)[C@@H]3C3=CC[C@@H]5[C@@]6(C)CC[C@H](OC(C)=O)C(C)(C)[C@@H]6CC[C@@]5(C)[C@]3(C)CC4)CC1)=Cc1ccccc12 | 15 | 22.2 | 3 | 13.3 | 13.2 | 10.9 | – | – | – | – | – | – | –
Not Active | CC1=CC(C)=C(C(=O)[O-])C2=N[N+]3(CCOCC3)CN12 | > 30 | > 30 | > 30 | > 30 | > 30 | > 30 | inactive | inactive | Non-Toxic | inactive | inactive | inactive | Non-Toxic
– | CC[N+]1(CC)CN2C(=N1)C(C(=O)NCCNC(=O)[C@]13CCC(C)(C)C[C@H]1C1=CC[C@@H]4[C@@]5(C)CC[C@H](OC(C)=O)C(C)(C)[C@@H]5CC[C@@]4(C)[C@]1(C)CC3)=Cc1ccccc12 | 19 | 25 | 28.5 | 27.1 | 21.8 | 24.2 | – | – | – | – | – | – | –
Not Active | CCCCCCCCCCCC[N+]1(CCCCCCCCCCCC)CN2C(C)=CC(C)=C(C(=O)[O-])C2=N1 | > 30 | > 30 | > 30 | > 30 | > 30 | > 30 | inactive | inactive | Non-Toxic | inactive | inactive | inactive | Non-Toxic
– | COc1cccc2c1C(=O)c1c(O)c3c(c(O)c1C2=O)C[C@@](O)(C(=O)CO)C[C@@H]3O[C@H]1C[C@H](N)[C@H](O)[C@H](C)O1 [DOXORUBICIN] | – | 0.9 | 0.4 | – | 1.1 | 0.01 | – | – | – | – | – | – | –
– | CC[N+]1(CC)CN2C(=N1)C(C(=O)NCCNC(=O)[C@]13CC[C@@H](C(C)=O)[C@@H]1C1=CC[C@@H]4[C@@]5(C)CC[C@H](OC(C)=O)C(C)(C)[C@@H]5CC[C@@]4(C)[C@]1(C)CC3)=Cc1ccccc12 | 16.6 | > 30 | 21.3 | 16.1 | 15.7 | 20.8 | – | – | – | – | – | – | –
– | CC[N+]1(CC)CN2C(=N1)C(C(=O)NCCNC(=O)[C@]13CC[C@@H](C)[C@H](C)[C@H]1C1=CC[C@@H]4[C@@]5(C)CC[C@H](OC(C)=O)C(C)(C)[C@@H]5CC[C@@]4(C)[C@]1(C)CC3)=Cc1ccccc12 | 13.8 | 22.1 | 3.6 | 10.2 | 11.7 | 11.2 | – | – | – | – | – | – | –

SMILES | Drug uptake [12] | EC50 [1] [µM] | EC50 [2] [µM] | EC50 [3] [µM] | EC50 [4] [µM] | EC50 [5] [µM] | EC50 [6] [µM] | Activity [7] | Activity [8] | Activity [9] | Activity [10] | Activity [11] | Activity [13] | Activity [14]
CC[N+]1(CC)CN2C(=N1)C(C(=O)[O-])=Cc1ccccc12 | Not Active | – | – | – | – | – | – | – | – | – | – | – | – | –
